Measurements as given in ChEMBL document CHEMBL4513216, “Probing the Open Global Health Chemical Diversity Library for Multistage-Active Starting Points for Next-Generation Antimalarials” (ACS Infect Dis, 2020).

assay: Toxicity liver stage against HepG2, at 10uM; type: cell-based; design: test concentration 10 uM, cell line HepG2-A16-CD81EGFP; details: human, HepG2-A16-CD81EGFP cells; read-out: INHIBITION
In short: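 Uninfected HepG2-A16-CD81EGFP cells, 3 × 10^3 per well, 1536-well, plated on prespotted compound at 10 μM final, parasite-free screening media added to match infected plates; puromycin 10 μM positive, DMSO 0.5% negative; run in parallel with 48 h PbLuc assay at 37 °C, 5% CO2; viability by CellTiter-Glo luminescence, normalized to controls.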

SMILES | cytotoxicity at 10 µM [%]
CS(=O)(=O)CCCNC(=O)Nc1sc2ccccc2c1Cl | 6.54
CC(C)c1nc2c(n1C)CCN(CCCOc1ccc(C#N)cc1)C2 | -12.8
Cc1ncc(CNC(=O)Cc2cccs2)c(C2CCCN2C)n1 (stereo not given) | -0.279
Cc1cc(CN2CC[C@]3(C[C@@H](OCC(=O)N(C)C)CO3)C2)no1 | -105
CC(C)NC(=O)CCNC(=O)CCc1cc(Cl)cs1 | -2.59
CC(C)NC(=O)C1CN(C(=O)Cc2ccccc2)CC12CCOCC2 (stereo not given) | 5.31
CC1(c2ncc(CN3CCOCC3)cn2)CCCCO1 (stereo not given) | 6.08
O=C(NC1CCCNC1)c1cc(COc2cccc(C(F)(F)F)c2)[nH]n1 (stereo not given) | -1.31
O=C1CC2(CCN(Cc3ccc(-c4ccccc4)s3)C2)C(=O)N1 (stereo not given) | -0.745
COC(=O)CCNC(=O)c1cc(Br)c2c(c1)OCCO2 | 11
Cc1cccc(CN(Cc2ccccn2)S(=O)(=O)N(C)C(C)C)c1 | -5.02
CC(C)NC(=O)c1ccc2c(c1)nc1n2CCN(Cc2ccco2)C1 | 8.16
CN1C[C@@H](n2cnc(-c3ccccc3)c2-c2nccn2C)C[C@H]1C(=O)O | -0.338
O=C1OCCN1Cc1ccc(C(F)(F)F)cc1F | -0.419
CC(=O)Nc1c(C)cnn1Cc1cc(F)ccc1F | 25.3
Cc1nccc(N2CCCC(C)(c3[nH]ncc3C(N)=O)C2)n1 (stereo not given) | 1.86
Cc1noc(-c2ccnc(N3CCCN(C4CCOCC4)CC3)c2)n1 | -2.85
NC(=O)Cn1cc(NC(=O)N2CCC(c3ccccc3)CC2)cn1 | -7.69
OCCc1cc(CC2(NCc3ccc(C(F)(F)F)cc3)COC2)no1 | -4.41
Cc1cc(C)n(C2CCCN(C(=O)c3cnc4onc(C)c4c3)C2)n1 (stereo not given) | 5.17
CN(Cc1ccccc1)CC(O)Cn1cnc2sccc2c1=O (stereo not given) | -6.54
Cc1nc(CNC(=O)Nc2cc(F)ccc2N2CCN(C)CC2)no1 | -8.8

SMILES | cytotoxicity at 10 µM [%]
CCCS(=O)(=O)N1CCN(c2cc(-n3nc(C)cc3C)nc(C)n2)CC1 | -13.7
CN(C)CC1CN(Cc2c(Cl)ccc3cccnc23)CCO1 (stereo not given) | 4.2
COc1ccc(-n2cnnc2SCC(C)(C)O)cn1 | 13.5
COC[C@@]12CC[C@@H](N3CCOCC3)C[C@H]1CCN(c1ccc(Cl)cn1)C2 | -5.14
Cc1nc(C)n(C2CCCN(C(=O)c3cc4ccccc4n3C)C2)n1 (stereo not given) | -4.5
Cn1nc2c(cc1=O)CN(Cc1ccc(-n3cccn3)cc1)CC2 | -141
CN(C)CC(=O)N1Cc2cc(N(C)C)ccc2C1c1cnco1 (stereo not given) | -0.757
COc1ccc2c(ccn2CCC(=O)Nc2nc[nH]n2)c1 | -12.6
CSc1ncnc(NCc2cccs2)c1C#N | -0.277
O=C(NCCOCCO)c1cnc(-c2ccccc2)nc1O | 0.701
COc1cc(C(C)=O)ccc1OCC(=O)N(C)Cc1cnn(C)c1 | -3.88
Cc1ccc(C(NC(=O)CCNC(=O)c2ccoc2)C(F)(F)F)cc1 (stereo not given) | 9.49
COc1c(CNCc2ccnc(N3CCCCC3)c2)c(C)nn1C | 10.1
CC(C)c1cc(C(=O)N[C@@H]2CC[C@@H](Oc3ccccc3)[C@@H]2O)on1 | 2.27
CSCC[C@@H]1CN2CCC[C@H]2CN1Cc1cn(C)nc1C | -11.3
c1cnn(CCCO[C@@H]2CC[C@H]3[C@H]2OCCN3CC2CCOCC2)c1 | 7.77
CC(=O)Nc1nc(C(=O)N2CCCC(n3ccnc3C)C2)cs1 (stereo not given) | -9.78
COc1cccc(CNc2cc(CO)ccc2Cl)c1 | -13.3
O=C(OCc1cccs1)c1cccc(C(=O)N2CCCC2)n1 | -1.11
Cc1ncsc1CCC(=O)N(C)Cc1nc2ccccc2n1C | -143
CN(Cc1cccc(Cl)c1)C(=O)Cn1nc(-c2ccc(F)cc2)oc1=O | -19.9
CNC(=O)[C@H]1C[C@H]2OCC[C@H]2N(Cc2ccc(C)o2)C1 | 11.8

SMILES | cytotoxicity at 10 µM [%]
O=S(=O)(c1cccs1)N1CCN(Cc2nc(-c3ccco3)cs2)CC1 | 21.2
CSCC[C@@H](CO)Nc1ccc(-c2nc(-c3ccccc3F)no2)cn1 | 9.74
CCCn1cc(C(=O)NCCS(N)(=O)=O)c2ccccc21 | 5.15
CN(C)CCn1c2c(ccc1=O)CC(NC(=O)NC1CCCC1)CC2 (stereo not given) | -0.913
COCCc1noc(CNC2CCCC(C)(C)C2)n1 (stereo not given) | -0.475
Cc1noc(CCCC(=O)N2CCCCC2c2nccs2)n1 (stereo not given) | -87.5
O=C(CN(CC1CCC1)CC(F)(F)F)N1CCOCC1 | -13.1
CCc1noc(CCC(=O)N[C@@H]2CC[C@@H](n3ccnc3C)[C@@H]2O)n1 | -20.5
CCC1=N[C@@]2(CC[C@@H]3CN(C(=O)NCc4ccccc4)C[C@@H]32)C(=O)N1C | 1.05
O=C1Nc2ccccc2CC12CCCN2Cc1cccnc1 (stereo not given) | 7.27
CC(=O)N1CC[C@]2(O)CCN(Cc3nc(C)c[nH]3)C[C@@H]2C1 | -5.79
COc1cccc(-n2cc(-c3ccnc(NC(CO)C(C)C)n3)cn2)c1 (stereo not given) | 2.74
CCCC1c2cccn2CCN1C(=O)Cn1cnc2sc(C)cc2c1=O (stereo not given) | -0.35
Cc1ccc(F)c(N2CCCC(Nc3nccn4cnnc34)C2=O)c1 (stereo not given) | -0.115
CC(C)O[C@@H]1CC[C@H]2[C@H]1OCCN2C(=O)c1nn(C)c2ccccc12 | -0.824
NC(=O)NC(=O)CCN1CCN(CC2CC2)c2ccccc21 | 17.9
Cc1nc(CN(C)C2CCN(Cc3ccc(Cl)s3)C2)no1 (stereo not given) | -2.84
c1ccc(N2CCN(Cc3cnc(C4CCCCO4)nc3)CC2)nc1 (stereo not given) | -3
CCCn1ncc(C(=O)N2CCN(C3CCSCC3)CC2)c1C | -148
COc1ccc(CN2C[C@@H]3CN(Cc4ccncc4)C[C@@H]3C2=O)cc1 | -3.86
Cc1cc(N[C@H]2CCCN(Cc3ccccc3)C2)n2nc(C)cc2n1 | 1.53
CS(=O)(=O)NCC1CCCN(C(=O)Nc2ccccc2Cl)C1 (stereo not given) | -9.73

SMILES | cytotoxicity at 10 µM [%]
Cc1cc(-n2cnnn2)n2ncnc2n1 | -5.66
O=C(NCc1cc[nH]n1)NCC(O)c1ccccc1F (stereo not given) | -17.1
COc1ccc(CNc2nnc(CC(C)(C)C)o2)cc1C#N | -10.1
Cc1nn(C)c(C)c1C(C)NCc1ccc(OC(C)C)cc1 (stereo not given) | 15.3
O=C1COC2(CCN(S(=O)(=O)C3CC3)CC2)CN1c1ccsc1 | 6.12
Cc1nc(N(C)CCCc2nccn2C)c2c(C)nn(C)c2n1 | 5.84
Cc1cccc(NS(=O)(=O)c2cnn(C)c2)c1C#N | -0.655
c1cncc(COCC2CC[C@H]3[C@H]2OCCN3Cc2ccoc2)c1 (stereo not given in full) | 1.2
Cc1cc(C)n(CC2CCCCN2CC(=O)Nc2ccncc2)n1 (stereo not given) | 8.69
Cc1nc(NCc2ccc(F)cc2)cc(C(=O)N2CCOCC2)n1 | -9.14
c1ccc(CN2CCN3C[C@H](Oc4cccnc4)C[C@H]3C2)nc1 | 6.59
N#Cc1cccc(S(=O)(=O)NC2CCN(CC(F)(F)F)C2)c1 (stereo not given) | -1.03
O=C(Cn1cc(-c2ccccc2)ncc1=O)Nc1nc(C2CC2)n[nH]1 | 6.2
CN1CCC(c2nnc3ccc(C(=O)N4CCCCC4)cn23)C1 (stereo not given) | -167
CCN(Cc1noc(CC(C)C)n1)Cc1ccccc1OCC(=O)O | -49
O=C(NCCCn1nc2ccccn2c1=O)NCc1ccccc1 | -16.1
Cc1cc(C)n(CC2CN(c3ncnc4[nH]ccc34)CCO2)n1 (stereo not given) | -6.88
NS(=O)(=O)c1cnn(CC(=O)Nc2c(Cl)cccc2Cl)c1 | -7.2
Cc1ncc(-c2nc3cc(S(=O)(=O)N4CCCC4)ccc3n2C)cn1 | -21
CCCc1nnc(N2CCN(C3CCCC3)CC2)o1 | -13.8
COC1CN(C(=O)COC(C)=O)CCC(=O)N(C)c2ccccc21 (stereo not given) | -3.03
CCCC1c2cccn2CCN1S(=O)(=O)N1CCOCC1 (stereo not given) | 1.26

SMILES | cytotoxicity at 10 µM [%]
Cc1ccc(O)c(CNC2CCc3nc(C)nn3C2)n1 (stereo not given) | -1.08
CCS(=O)(=O)N1CCC(NC(=O)c2ccccc2O)CC1 | -7.27
COCCN(Cc1ccoc1)C(=O)c1ccccn1 | 9.24
COC(C)C(=O)Nc1cc(C(=O)N2CCSCC2)ccc1C (stereo not given) | 6.83
c1ccc(N2CCC3(CCCN(c4ncccn4)C3)C2)nc1 (stereo not given) | -133
CCCNC(=O)C(C)Nc1ccn(Cc2ccccn2)n1 (stereo not given) | -5.95
CC(C)(CNC(=O)CCOc1cccc(F)c1)C(N)=O | -0.704
CCc1noc(CN(C)C(=O)COc2cccc(Cl)c2C)n1 | 3.86
O=C(NCc1cccs1)NCC(O)c1ccoc1 (stereo not given) | -11.9
Clc1cccc(N[C@H]2CCCN[C@H]2Cc2ccccc2)c1 | 89.4
CN(Cc1n[nH]c2c1CCCC2)c1nc2c(c(=O)[nH]1)CCNCC2 | -20.1
CC(C)c1nccn1C1CCCN(C(=O)c2ccnc(N(C)C)c2)C1 (stereo not given) | 5.1
CCCNC(=O)CCC(=O)Nc1cc2sc(C)nc2cc1OC | 4.55
CC(C(=O)NCC(C)(C)c1ccc2c(c1)OCO2)n1ccnc1 (stereo not given) | 6.36
CSc1nccc(N2CCCC(c3nccn3C(C)C)C2)n1 (stereo not given) | 7.72
COCCCn1c(CN2CCCCO2)cnc1S(=O)(=O)C1CCCC1 | 4.24
Cc1cc(C)c(CNC(=O)NCC(O)c2ccccc2F)c(=O)[nH]1 (stereo not given) | -0.185
O=C1CC[C@@H](C(=O)N2CCc3[nH]nc(COc4cccc(Cl)c4)c3C2)N1 | -52.1
Cc1nc(C)n(CC2CN(CCOCC(F)(F)F)CCO2)n1 (stereo not given) | -1.95
CCOc1ccc(Cl)cc1CNCCCn1ccnc1 | 1.36
CNc1nc(C2CCCN2C(C)=O)nc2c1CN(CCO)CC2 (stereo not given) | 2.69
CC(C)(C)C(=O)NCc1nccn1CCc1ccccc1 | 3.75
